Source: ChEMBL document CHEMBL4680134, “Structural optimization of natural product nordihydroguaretic acid to discover novel analogues as AcrB inhibitors” (Eur J Med Chem, 2020)
The source made the active and inactive calls. The calls are words filed in the database; no cut-off is given here.

How the values were obtained:
[1] = target: T1, Multidrug efflux pump subunit AcrB (Escherichia coli (strain K12)) (UniProt P31224); assay: Inhibition of AcrB in Escherichia coli BW25113 assessed as potentiation of erythromycin induced antibacterial activity by measuring erythromycin MIC at 32 ug/ml measured after 18 hrs by checkerboard titration method (reference value: 64 ug/ml); conditions: dose 32.0 µg/ml
T1 sequence (whole entry): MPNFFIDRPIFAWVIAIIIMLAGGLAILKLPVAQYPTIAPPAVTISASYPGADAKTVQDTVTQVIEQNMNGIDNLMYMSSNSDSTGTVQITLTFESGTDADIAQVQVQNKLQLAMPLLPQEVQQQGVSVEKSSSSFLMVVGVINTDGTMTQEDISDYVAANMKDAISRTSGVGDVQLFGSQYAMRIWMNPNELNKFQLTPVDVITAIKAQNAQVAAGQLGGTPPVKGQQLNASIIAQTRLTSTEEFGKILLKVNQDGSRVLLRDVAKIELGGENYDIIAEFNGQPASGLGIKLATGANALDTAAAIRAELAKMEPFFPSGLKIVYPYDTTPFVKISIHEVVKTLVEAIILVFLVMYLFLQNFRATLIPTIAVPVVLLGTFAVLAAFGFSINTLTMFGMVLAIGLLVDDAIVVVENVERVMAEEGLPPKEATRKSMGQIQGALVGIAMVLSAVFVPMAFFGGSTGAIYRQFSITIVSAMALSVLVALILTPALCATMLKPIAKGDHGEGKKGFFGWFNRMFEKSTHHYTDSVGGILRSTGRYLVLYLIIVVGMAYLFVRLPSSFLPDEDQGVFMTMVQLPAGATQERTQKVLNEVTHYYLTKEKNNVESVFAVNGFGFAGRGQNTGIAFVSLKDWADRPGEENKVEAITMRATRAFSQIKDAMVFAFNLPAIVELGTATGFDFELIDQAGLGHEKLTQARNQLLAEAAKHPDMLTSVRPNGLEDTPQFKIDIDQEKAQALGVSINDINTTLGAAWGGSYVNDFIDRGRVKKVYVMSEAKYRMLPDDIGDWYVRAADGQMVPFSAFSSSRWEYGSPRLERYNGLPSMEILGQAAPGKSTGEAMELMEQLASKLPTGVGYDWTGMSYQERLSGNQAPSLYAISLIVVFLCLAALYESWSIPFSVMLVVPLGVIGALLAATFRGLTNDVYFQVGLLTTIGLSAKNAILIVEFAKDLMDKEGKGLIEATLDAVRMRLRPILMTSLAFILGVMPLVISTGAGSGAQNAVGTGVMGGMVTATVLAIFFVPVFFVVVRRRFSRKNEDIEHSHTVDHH

[2] = target: T1, Multidrug efflux pump subunit AcrB (Escherichia coli (strain K12)); assay: Inhibition of AcrB in Escherichia coli BW25113 assessed as potentiation of tetraphenylphosphonium induced antibacterial activity by measuring tetraphenylphosphonium MIC at 128 ug/ml measured after 18 hrs by checkerboard titration method (reference value: 1024 ug/ml); conditions: dose 128.0 µg/ml
[3] = target: T1, Multidrug efflux pump subunit AcrB (Escherichia coli (strain K12)); assay: Inhibition of AcrB in Escherichia coli BW25113 assessed as potentiation of erythromycin induced antibacterial activity by measuring erythromycin MIC at 128 ug/ml measured after 18 hrs by checkerboard titration method (reference value: 64 ug/ml); conditions: dose 128.0 µg/ml
[4] = target: T1, Multidrug efflux pump subunit AcrB (Escherichia coli (strain K12)); assay: Inhibition of AcrB in Escherichia coli BW25113 assessed as potentiation of tetraphenylphosphonium induced antibacterial activity by measuring tetraphenylphosphonium MIC at 64 ug/ml measured after 18 hrs by checkerboard titration method (reference value: 1024 ug/ml); conditions: dose 64.0 µg/ml
[5] = target: T1, Multidrug efflux pump subunit AcrB (Escherichia coli (strain K12)); assay: Inhibition of AcrB in Escherichia coli BW25113 assessed as potentiation of chloramphenicol induced antibacterial activity by measuring chloramphenicol MIC at 128 ug/ml measured after 18 hrs by checkerboard titration method (reference value: 8 ug/ml); conditions: dose 128.0 µg/ml
[6] = target: T1, Multidrug efflux pump subunit AcrB (Escherichia coli (strain K12)); assay: Inhibition of AcrB in Escherichia coli BW25113 assessed as potentiation of rifampicin induced antibacterial activity by measuring rifampicin MIC at 128 ug/ml measured after 18 hrs by checkerboard titration method (reference value: 16 ug/ml); conditions: dose 128.0 µg/ml
[7] = target: T1, Multidrug efflux pump subunit AcrB (Escherichia coli (strain K12)); assay: Inhibition of AcrB in Escherichia coli BW25113 assessed as potentiation of chloramphenicol induced antibacterial activity by measuring chloramphenicol MIC at 8 ug/ml measured after 18 hrs by checkerboard titration method (reference value: 8 ug/ml); conditions: dose 8.0 µg/ml
[8] = target: T1, Multidrug efflux pump subunit AcrB (Escherichia coli (strain K12)); assay: Inhibition of AcrB in Escherichia coli BW25113 assessed as reduction in glucose-induced nile red efflux at 500 uM preincubated for 15 mins followed by nile red addition and incubated for 3 hrs in shaker in presence of CCCP by fluorimetric analysis; conditions: time 195.0 min
Outline: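 Wild-type E. coli cells with active AcrB were preloaded with Nile Red, with or without compound, before fluorescence recording began. At 100 sec, 0.2% glucose was added to re-energize the cells and trigger efflux, which was followed by fluorometry. An acrB-deleted isogenic strain served as the maximum-accumulation (no-efflux) reference. Triplicate experiments used different cell batches.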

[9] = target: T1, Multidrug efflux pump subunit AcrB (Escherichia coli (strain K12)); assay: Inhibition of AcrB in Escherichia coli BW25113 assessed as potentiation of rifampicin induced antibacterial activity by measuring rifampicin MIC at 64 ug/ml measured after 18 hrs by checkerboard titration method (reference value: 16 ug/ml); conditions: dose 64.0 µg/ml
[10] = target: T1, Multidrug efflux pump subunit AcrB (Escherichia coli (strain K12)); assay: Inhibition of AcrB in Escherichia coli BW25113 assessed as potentiation of tetraphenylphosphonium induced antibacterial activity by measuring tetraphenylphosphonium MIC at 8 ug/ml measured after 18 hrs by checkerboard titration method (reference value: 1024 ug/ml); conditions: dose 8.0 µg/ml

Nc1ccccc1C(=O)NCCc1ccc(O)c(O)c1
MIC [1]: 64 µg/mL | MIC [2]: 512 µg/mL | MIC [3]: 32 µg/mL | MIC [4]: 1020 µg/mL | MIC [5]: 4 µg/mL | MIC [6]: 16 µg/mL | MIC [7]: 8 µg/mL | inhibition [8]: Active | MIC [9]: 16 µg/mL | MIC [10]: 1020 µg/mL

O=C(NCCc1ccc(O)c(O)c1)c1cc(O)c(O)c(O)c1
MIC [1]: 32 µg/mL | MIC [2]: 256 µg/mL | MIC [3]: 16 µg/mL | MIC [4]: 512 µg/mL | MIC [5]: 2 µg/mL | MIC [6]: 16 µg/mL | MIC [7]: 4 µg/mL | inhibition [8]: Active | MIC [9]: 16 µg/mL | MIC [10]: 1020 µg/mL
